Laboratory results from ChEMBL document CHEMBL1153527, “Discovery of a novel series of quinolone and naphthyridine derivatives as potential topoisomerase I inhibitors by scaffold modification” (J Med Chem, 2009).
Calls of active or inactive are those of the source. The calls are words filed in the database; no cut-off is given here.

What was measured:
K562 = test: Cytotoxicity against p53-deficient human K562 cells after 48 hrs by SRB assay; format: functional, cell-based; conditions: K562, 48 h
MCF7 = test: Cytotoxicity against estrogen receptor-positive human MCF7 cells expressing wild type p53 after 48 hrs by SRB assay; format: functional, cell-based; conditions: MCF7, 48 h
How it was run: (§1)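 Cell lines came from CCRC, Taiwan. Cells were seeded at about 5 × 10^3 per well and left overnight. They were then given serum-free medium containing 0-10 μM compound (0.08-10 μM serial dilutions) for 48 h at 37 °C. Cells were fixed with TCA (10% final), stained with SRB (0.4% final), and the dye was dissolved in 10 mM Tris with A515 read. IC50 was taken from a fitted log concentration-response curve.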

A549 = test: Cytotoxicity against human A549 cells expressing wild type p53 after 48 hrs by SRB assay; format: functional, cell-based; conditions: A549, 48 h; how it was run: as §1
[1] = Cytotoxicity against p53-deficient human Hep3B cells after 48 hrs by SRB assay; format: functional, cell-based, Hep 3B2; how it was run: as §1
THP-1 = test: Cytotoxicity against human THP1 cells expressing p53 mutant after 48 hrs by SRB assay; format: functional, cell-based; conditions: THP-1, 48 h
HeLa = test: Cytotoxicity against p53-deficient human HeLa cells after 48 hrs by SRB assay; format: functional, cell-based; how it was run: as §1
U-937 = test: Cytotoxicity against human U937 cells expressing p53 mutant after 48 hrs by SRB assay; format: functional, cell-based; conditions: U-937, 48 h
Bel-7402 = test: Cytotoxicity against human Bel7402 cells after 48 hrs by MTT assay; format: functional, cell-based; conditions: Bel-7402, 48 h
[2] = Solubility in assay condition at 50 uM; format: physicochemical
AGS = test: Cytotoxicity against human AGS cells expressing wild type p53 after 48 hrs by SRB assay; format: functional, cell-based; how it was run: as §1
[3] = target: T1, DNA topoisomerase 1 (Homo sapiens) (UniProt P11387); test: Inhibition of DNA topoisomerase 1-mediated supercoiled Escherichia coli pBR322 DNA relaxation upto 25 uM after 30 mins
T1 sequence (whole entry): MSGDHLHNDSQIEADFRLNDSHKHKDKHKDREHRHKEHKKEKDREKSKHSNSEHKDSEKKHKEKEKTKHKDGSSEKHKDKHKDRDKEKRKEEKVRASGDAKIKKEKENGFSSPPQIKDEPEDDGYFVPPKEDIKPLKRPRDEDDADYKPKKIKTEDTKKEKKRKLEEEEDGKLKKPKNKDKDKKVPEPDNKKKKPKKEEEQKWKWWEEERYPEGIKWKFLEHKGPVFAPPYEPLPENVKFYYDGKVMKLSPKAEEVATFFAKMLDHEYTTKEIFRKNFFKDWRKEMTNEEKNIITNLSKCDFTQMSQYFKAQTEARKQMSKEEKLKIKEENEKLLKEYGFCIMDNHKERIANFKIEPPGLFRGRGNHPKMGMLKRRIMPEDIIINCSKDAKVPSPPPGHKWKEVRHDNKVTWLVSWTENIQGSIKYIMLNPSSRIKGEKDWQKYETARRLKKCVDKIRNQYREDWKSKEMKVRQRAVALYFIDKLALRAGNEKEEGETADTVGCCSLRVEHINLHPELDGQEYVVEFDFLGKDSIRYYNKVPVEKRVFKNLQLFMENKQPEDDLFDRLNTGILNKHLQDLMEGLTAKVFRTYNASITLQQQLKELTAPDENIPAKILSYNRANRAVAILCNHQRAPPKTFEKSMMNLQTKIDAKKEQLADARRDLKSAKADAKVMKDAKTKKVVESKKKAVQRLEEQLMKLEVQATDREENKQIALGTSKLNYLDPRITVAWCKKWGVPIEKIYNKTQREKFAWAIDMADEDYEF

A2780 = test: Cytotoxicity against human A2780 cells after 48 hrs by MTT assay; format: functional, cell-based; conditions: A2780, 48 h
HepG2 = test: Cytotoxicity against human HepG2 cells expressing wild type p53 after 48 hrs by SRB assay; format: functional, cell-based; conditions: HepG2, 48 h; how it was run: as §1
KB = test: Cytotoxicity against human KB cells after 48 hrs by MTT assay; format: functional, cell-based
[4] = Cytotoxicity against estrogen receptor-negative human […] cells expressing p53 mutant after 48 hrs by SRB assay; format: functional, cell-based; how it was run: as §1
HT-29 [5] = test: Cytotoxicity against human HT-29 cells expressing p53 mutant after 48 hrs by SRB assay; format: functional, cell-based; conditions: HT-29, 48 h; how it was run: as §1
PC-3 = test: Cytotoxicity against p53-deficient human PC3 cells after 48 hrs by SRB assay; format: functional, cell-based; conditions: PC-3, 48 h; how it was run: as §1
HT-29 [6] = test: Cell cycle distribution in human HT-29 cells assessed as accumulation at S phase at 0.1 uM after 12 hrs by flow cytometry; format: functional, cell-based
How it was run: (§2)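 HT-29 cells were exposed to vehicle or compound for 6, 12, 24 or 48 h. Attached and floating cells were collected by trypsin-EDTA, fixed in 70% ethanol, and treated with 0.1% Triton X-100 for 30 min. They were stained with 50 μg/mL PI plus 50 μg/mL RNase A for 30 min in the dark at room temperature. 10000 cells were read by FL2 at 488 nm excitation. S-phase and sub-G1 (apoptotic) fractions are expressed as % of total cells.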

HT-29 [7] = test: Cell cycle distribution in human HT-29 cells assessed as accumulation at S phase at 0.1 uM after 24 hrs by flow cytometry; format: functional, cell-based; how it was run: as §2
HT-29 [8] = test: Induction of apoptosis in human HT-29 cells assessed as increase in accumulation at sub-G1 phase at 0.1 uM after 48 hrs by flow cytometry; format: functional; how it was run: as §2
HT-29 [9] = test: Antitumor activity against human HT-29 cells xenografted in athymic BALB/c nude mouse at 5 mg/kg, ip for 2 days measured after 30 days relative to placebo control; format: functional; conditions: route intraperitoneal
How it was run: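 Female athymic BALB/c nude mice (35-40 days old, 18-22 g). HT-29 tumours first grown from 1 × 10^7 cells injected s.c. in the axillary fossa, then excised and transplanted. Treatment started at 100-300 mm3. Groups of n=6 were dosed i.p. daily in 400 μL: saline for 10 days, 5 mg/kg for 2 days, or 75/150 mg/kg for 10 days. Caliper volume was V=1/2·a·b². Values are relative to start volume, compared with placebo by Student's t test, and mice were killed on day 30.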

HT-29 [10] = test: Cell cycle distribution in human HT-29 cells assessed as accumulation at S phase at 0.1 uM after 48 hrs by flow cytometry; format: functional, cell-based; how it was run: as §2
HT-29 [11] = test: Cell cycle distribution in human HT-29 cells assessed as accumulation at sub-G1 phase at 0.1 uM after 48 hrs by flow cytometry; format: functional, cell-based; how it was run: as §2
HT-29 [12] = test: Cell cycle distribution in human HT-29 cells assessed as accumulation at S phase at 0.1 uM after 6 hrs by flow cytometry; format: functional, cell-based; how it was run: as §2
[13] = target: T1, DNA topoisomerase 1 (Homo sapiens); test: Induction of human topoisomerase 1-mediated chromosomal DNA strand breaks in HT-29 cells at 10 uM after 1 hr by comet assay; format: cell-based
How it was run: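 HT-29 cells were seeded at 1 × 10^4 per well and attached overnight, then treated for 1 h. Untreated cells served as negative control. Cells in low-melting agarose on precoated slides were lysed at pH 10.5 for 30 min at 4 °C and unwound in 300 mM NaOH/1 mM EDTA (pH >13) for 30 min at 4 °C. Electrophoresis ran 10 min at 16 V, with SYBR Gold staining. Read-out was mean % tail DNA from ≥50 nuclei, duplicates in three independent experiments.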

Row | SMILES | IC50 (K562) [nM] | GI50 (MCF7) [nM] | IC50 (MCF7) [nM] | GI50 (A549) [nM] | IC50 (A549) [nM] | GI50 [1] [nM] | IC50 [1] [nM] | IC50 (THP-1) [nM] | GI50 (HeLa) [nM] | IC50 (HeLa) [nM] | IC50 (U-937) [nM] | GI50 (AGS) [nM] | IC50 (AGS) [nM] | GI50 (HepG2) [nM] | IC50 (HepG2) [nM] | GI50 [4] [nM] | IC50 [4] [nM] | GI50 (HT-29 [5]) [nM] | IC50 (HT-29 [5]) [nM] | GI50 (PC-3) [nM] | also measured
1 | C[C@H]1COc2c(N3CCN(C)CC3)c(F)cc3c(=O)c(-c4nc5ccc([N+](=O)[O-])cc5s4)cn1c23 | > 10000 | > 10000 | > 10000 | 3900 | > 10000 | > 10000 | > 10000 | > 10000 | > 10000 | > 10000 | > 10000 | 7000 | 8800 | 7600 | > 10000 | > 10000 | > 10000 | 5000 | 10000 | 1800 | IC50 (Bel-7402): 2000 nM; solubility [2]: Insoluble; inhibition [3]: inactive; IC50 (A2780): 1200 nM; IC50 (KB): 600 nM; IC50 (PC-3): 9900 nM
2 | CC[C@@]1(O)C(=O)OCc2c1cc1n(c2=O)Cc2cc3c(CN(C)C)c(O)ccc3nc2-1 [TOPOTECAN] | 1700 | 800 | 2000 | 900 | 1900 | 400 | 1400 | 1500 | 80 | 1600 | 1100 | 100 | 300 | 1200 | 1600 | 900 | 2000 | 80 | 400 | 1300 | Activity (HT-29 [6]): Active; Activity (HT-29 [7]): Active; Activity (HT-29 [8]): 40.5%; Activity (HT-29 [9]): 76%; Activity (HT-29 [10]): Active; Activity (HT-29 [11]): Active; Activity (HT-29 [12]): Active; IC50 (PC-3): 2000 nM
3 | CC[C@@]1(O)C(=O)OCc2c1cc1n(c2=O)Cc2cc3ccccc3nc2-1 [CAMPTOTHECIN] | 1400 | 10 | 1100 | 10 | 40 | 10 | 60 | 600 | 40 | 200 | 300 | 10 | 20 | 100 | 200 | 80 | 1700 | 30 | 400 | 700 | Activity (HT-29 [6]): Active; Activity (HT-29 [7]): Active; Activity (HT-29 [8]): 44.8%; Activity (HT-29 [10]): Active; Activity [13]: 84%; Activity (HT-29 [11]): Active; Activity (HT-29 [12]): Active; IC50 (PC-3): 1400 nM
